Published values gathered from unrelated publications.
Protocols differ between the studies behind these lines.
Target: Calcium/calmodulin-dependent protein kinase type II subunit alpha (CAMK2A, Homo sapiens, UniProt Q9UQM7)

`C1=C/COCc2cc(ccc2OCCN2CCCC2)Nc2nccc(n2)-c2cccc(c2)COC/1` gave a remaining binding of 91% (binding; 0.1 µM).
With `C=CC(=O)N1CCC([C@@H]2CCNc3c(C(N)=O)c(-c4ccc(Oc5ccccc5)cc4)nn32)CC1` the inhibition was 0% (enzyme activity; inhibitor; 1 µM).
The inhibition of `CCCCCCCCCCCO` is reported as -20% (enzyme activity; inhibitor; 10 µM).
For `C[C@H]1CC[C@H](n2c3cnccc3c3cnc(Nc4ccc5c(n4)CCN(C(=O)CO)C5)nc32)CC1`, the remaining signal was 33% (cell-free assay; 1 µM).
`CCCCCCCCCCCCCCCCCCCCCCO` gave an inhibition of -5% (enzyme activity; inhibitor; 10 µM).
The activity vs control of `CC(C)S(=O)(=O)c1ccc2nccc(Nc3ccc4sc(C5CCCC5)nc4c3)c2c1` is reported as 104% (enzyme activity; inhibitor; 1 µM).
For `CCCCC(=O)Nc1ccc(-c2ccc3ncn(CCC)c(=O)c3c2)cn1`, the remaining binding was 100% (binding; competition with immobilised ligand; 0.5 µM).
`COc1ccc2[nH]c3c4[nH]c5ccc(OC)cc5c4c4c(c3c2c1)C(=O)NC4=O` gave a remaining binding of 70% (binding; 1 µM).
For `COc1ccc2oc(-c3ccc4nc(N)oc4c3)c/c(=N\c3ccccc3NC(=O)CCN)c2c1`, the remaining binding was 93% (binding; 1 µM).
The inhibition of `CO[C@@H]1[C@H](N(C)C(=O)c2ccccc2)C[C@H]2O[C@]1(C)n1c3ccccc3c3c4c(c5c6ccccc6n2c5c31)C(=O)NC4` is reported as 94% (enzyme activity; inhibitor; 1 µM).
